Data from ChEMBL document CHEMBL1157379, “Transcriptional response of Candida parapsilosis following exposure to farnesol” (2007).
Activity calls are given as the source filed them. No cut-off for these calls is given here.

Columns and labels:
Candida parapsilosis [1] = test: Decrease in HOS2 gene expression in Candida parapsilosis CLIB214 at 50 uM after 2 hrs by microarray based transcriptional profiling relative to control; type: functional
Procedure, shortened: (§1)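 Strain CLIB214 grown overnight in YPD at 30°C, diluted to A600 0.2 in fresh YPD at 30°C. After 4 h (A600 0.8), farnesol (40 mM methanol stock) added to 50 μM final, or an equal methanol volume as control; cells harvested 2 h later. RNA was accepted only with a 28S/18S ratio of 1.6–2.2. Cy3/Cy5-dCTP-labelled cDNA was made from 25 μg total RNA. Hybridisation was to duplicate-spotted 68-mer oligo arrays (3,849 genes) at 42°C for about 16 h. Six individual comparisons.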

Candida parapsilosis [2] = test: Antifungal activity against Candida parapsilosis CLIB214 assessed as growth inhibition in presence of 10% fetal calf serum at 37 degC; type: functional, organism-based
Procedure, shortened: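 YPD cultures started at A600 0.2, supplemented with 10% (vol/vol) fetal calf serum, and grown at 30°C or 37°C. Farnesol added with the serum. Growth monitored by A600 or cell counting.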

Candida parapsilosis [3] = test: Increase in CGD gene ortholog accession number orf19.2446 expression in Candida parapsilosis CLIB214 at 50 uM after 2 hrs by microarray based transcriptional profiling relative to control; type: functional; procedure, shortened: as §1
Candida parapsilosis [4] = test: Decrease in CGD gene ortholog accession number orf19.5156 expression in Candida parapsilosis CLIB214 at 50 uM after 2 hrs by microarray based transcriptional profiling relative to control; type: functional
Procedure, shortened: (§2)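 Cells in YPD at 30°C treated with 50 μM farnesol at 4 h, with a methanol control. RNA harvested 2 h later and kept only if 28S/18S ratio was 1.6–2.2 with no degradation. 25 μg total RNA oligo-dT primed and labeled with Cy3/Cy5-dCTP. Labeled cDNA hybridized about 16 h at 42°C to duplicate-spotted 68-mer oligo arrays. Six individual comparisons analyzed statistically.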

Candida parapsilosis [5] = test: Decrease in ZCF23 gene expression in Candida parapsilosis CLIB214 at 50 uM after 2 hrs by microarray based transcriptional profiling relative to control; type: functional; procedure, shortened: as §1
Candida parapsilosis [6] = test: Increase in CGD gene ortholog accession number orf19.6539 expression in Candida parapsilosis CLIB214 at 50 uM after 2 hrs by microarray based transcriptional profiling relative to control; type: functional; procedure, shortened: as §1
Candida parapsilosis [7] = test: Increase in CGD gene ortholog accession number orf19.3349 expression in Candida parapsilosis CLIB214 at 50 uM after 2 hrs by microarray based transcriptional profiling relative to control; type: functional; procedure, shortened: as §1
Candida parapsilosis [8] = test: Decrease in CGD gene ortholog accession number orf19.2697 expression in Candida parapsilosis CLIB214 at 50 uM after 2 hrs by microarray based transcriptional profiling relative to control; type: functional; procedure, shortened: as §2
Candida parapsilosis [9] = test: Decrease in CGD gene ortholog accession number orf19.2097 expression in Candida parapsilosis CLIB214 at 50 uM after 2 hrs by microarray based transcriptional profiling relative to control; type: functional; procedure, shortened: as §2
Candida parapsilosis [10] = test: Increase in DOT5 gene expression in Candida parapsilosis CLIB214 at 50 uM after 2 hrs by microarray based transcriptional profiling relative to control; type: functional
Procedure, shortened: (§3)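 Strain grown overnight in YPD at 30°C, diluted to A600 0.2 in YPD at 30°C; farnesol (40 mM methanol stock) added at 4 h (A600 0.8), final 50 μM; methanol-only control. Cells collected 2 h later for RNA. Labelled cDNA from 25 μg total RNA (Cy3/Cy5-dCTP) hybridized to 68-mer oligo arrays at 42°C ~16 h; six individual comparisons analysed statistically.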

Candida parapsilosis [11] = test: Antifungal activity against Candida parapsilosis CLIB214 assessed as growth inhibition at 50 uM added 4 hrs after […] growth within 2 hrs by cell counting method; type: functional, organism-based
Procedure, shortened: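 C. parapsilosis CLIB214 grown overnight in YPD at 30°C, diluted to A600 0.2 in fresh YPD, grown 4 h (A600 0.8), then farnesol added at final 10, 20, 50 or 100 μM from a 40 mM methanol stock. Methanol-only controls. Growth followed by A600 or by cell counting with a particle counter.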

Candida parapsilosis [12] = test: Decrease in ARG11 gene expression in Candida parapsilosis CLIB214 at 50 uM after 2 hrs by microarray based transcriptional profiling relative to control; type: functional; procedure, shortened: as §2
Candida parapsilosis [13] = test: Increase in CGD gene ortholog accession number orf19.5963 expression in Candida parapsilosis CLIB214 at 50 uM after 2 hrs by microarray based transcriptional profiling relative to control; type: functional; procedure, shortened: as §1
Candida parapsilosis [14] = test: Antifungal activity against Candida parapsilosis CLIB214 assessed as reduction of biofilm formation at 100 uM added 4 hrs after […] growth by crystal violet assay; type: functional; design: scale not given: the % may be the effect or the level left
Procedure, shortened: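 Cells grown overnight in YNB, diluted to A600 1, and left to adhere 2 h at 37°C. Nonadherent cells washed off with PBS, then fresh YNB added and plates incubated 24 h at 37°C. Biofilms stained with 0.1% crystal violet for 15 min at 30°C, destained 4 h in 33% acetic acid, and read at A570.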

Candida parapsilosis [15] = test: Antifungal activity against Candida parapsilosis CLIB214 assessed as growth inhibition at 50 uM added after 4 hrs of bacterial growth measured after 4 hrs; type: functional; settings: Lodderomyces parapsilosis, CLIB214, 4 h
Procedure, shortened: (§4)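 Overnight YPD culture at 30°C diluted to A600 0.2 in YPD. Farnesol added to 50 μM final at 2, 4, 6 or 8 h of growth (A600 about 0.8 at 4 h, 2.3 at 6 h, 6 at 8 h). Growth compared with methanol controls by A600 or cell counts.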

Candida parapsilosis [16] = test: Decrease in CGD gene ortholog accession number orf19.1608 expression in Candida parapsilosis CLIB214 at 50 uM after 2 hrs by microarray based transcriptional profiling relative to control; type: functional; procedure, shortened: as §2
Candida parapsilosis [17] = test: Increase in CGD gene ortholog accession number orf19.3617 expression in Candida parapsilosis CLIB214 at 50 uM after 2 hrs by microarray based transcriptional profiling relative to control; type: functional; procedure, shortened: as §1
Candida parapsilosis [18] = test: Decrease in CGD gene ortholog accession number orf19.2308 expression in Candida parapsilosis CLIB214 at 50 uM after 2 hrs by microarray based transcriptional profiling relative to control; type: functional; procedure, shortened: as §2
Candida parapsilosis [19] = test: Antifungal activity against Candida parapsilosis CLIB214 assessed as growth inhibition at 50 uM added after 6 hrs of bacterial growth measured after 4 hrs; type: functional; settings: Lodderomyces parapsilosis; procedure, shortened: as §4
Candida parapsilosis [20] = test: Increase in KRE30 gene expression in Candida parapsilosis CLIB214 at 50 uM after 2 hrs by microarray based transcriptional profiling relative to control; type: functional; procedure, shortened: as §3
Candida parapsilosis [21] = test: Increase in PLB3 gene expression in Candida parapsilosis CLIB214 at 50 uM after 2 hrs by microarray based transcriptional profiling relative to control; type: functional; procedure, shortened: as §3
Candida parapsilosis [22] = test: Antifungal activity against Candida parapsilosis CLIB214 assessed as growth inhibition at 50 uM added after 2 hrs of bacterial growth measured after 4 hrs; type: functional; settings: Lodderomyces parapsilosis; procedure, shortened: as §4
Candida parapsilosis [23] = test: Increase in CGD gene ortholog accession number orf19.3185 expression in Candida parapsilosis CLIB214 at 50 uM after 2 hrs by microarray based transcriptional profiling relative to control; type: functional; procedure, shortened: as §1
Candida parapsilosis [24] = test: Decrease in CGD gene ortholog accession number orf19.2366 expression in Candida parapsilosis CLIB214 at 50 uM after 2 hrs by microarray based transcriptional profiling relative to control; type: functional; procedure, shortened: as §2

With `CC(C)=CCC/C(C)=C/CC/C(C)=C/CO` [FARNESOL] the “fold change (FC)” value (Candida parapsilosis [1]) was 2.62, the Activity (Candida parapsilosis [2]) was “inactive” and the “fold change (FC)” value (Candida parapsilosis [3]) was 1.59. The “fold change (FC)” value (Candida parapsilosis [4]) was 2.02, the “fold change (FC)” value (Candida parapsilosis [5]) was 1.97 and the “fold change (FC)” value (Candida parapsilosis [6]) was 1.5. For the same molecule, the “fold change (FC)” value (Candida parapsilosis [7]) was 1.78, the “fold change (FC)” value (Candida parapsilosis [8]) was 1.81 and the “fold change (FC)” value (Candida parapsilosis [9]) was 1.53. The “fold change (FC)” value (Candida parapsilosis [10]) was 1.5, the Activity (Candida parapsilosis [11]) was “Active” and the “fold change (FC)” value (Candida parapsilosis [12]) was 1.56. For the same molecule, the “fold change (FC)” value (Candida parapsilosis [13]) was 1.68, the Activity (Candida parapsilosis [14]) was 30% and the inhibition at 50 µM (Candida parapsilosis [15]) was 83%. The “fold change (FC)” value (Candida parapsilosis [16]) was 1.62, the “fold change (FC)” value (Candida parapsilosis [17]) was 1.55 and the “fold change (FC)” value (Candida parapsilosis [18]) was 1.7. The inhibition at 50 µM (Candida parapsilosis [19]) was 49%, the “fold change (FC)” value (Candida parapsilosis [20]) was 2.24 and the “fold change (FC)” value (Candida parapsilosis [21]) was 1.66. The inhibition at 50 µM (Candida parapsilosis [22]) was 71%, the “fold change (FC)” value (Candida parapsilosis [23]) was 1.6 and the “fold change (FC)” value (Candida parapsilosis [24]) was 3.21.
